Measured values: ChEMBL document CHEMBL3352608, “Medicinal chemistry optimization of antiplasmodial imidazopyridazine hits from high throughput screening of a softfocus kinase library: part 2” (J Med Chem, 2014)
Converted amounts (≈) assume the structure as drawn.

Experiments:
[1] = Plasma concentration in mouse infected with Plasmodium berghei ANKA at 50 mg/kg/day, po after 4 hrs by HPLC analysis; type: ADME, organism-based; design: route oral
Procedure, shortened: (§1)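 P. berghei-infected mice dosed orally at 50 mg/kg daily for 4 days; blood sampled 1, 4 and 24 h after the first dose and analysed by HPLC for drug levels.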

[2] = target: Voltage-gated inwardly rectifying potassium channel KCNH2 (Homo sapiens, UniProt Q12809); test: Inhibition of human ERG channel by patch clamp technique
Sequence of Voltage-gated inwardly rectifying potassium channel KCNH2 (Q12809 whole entry): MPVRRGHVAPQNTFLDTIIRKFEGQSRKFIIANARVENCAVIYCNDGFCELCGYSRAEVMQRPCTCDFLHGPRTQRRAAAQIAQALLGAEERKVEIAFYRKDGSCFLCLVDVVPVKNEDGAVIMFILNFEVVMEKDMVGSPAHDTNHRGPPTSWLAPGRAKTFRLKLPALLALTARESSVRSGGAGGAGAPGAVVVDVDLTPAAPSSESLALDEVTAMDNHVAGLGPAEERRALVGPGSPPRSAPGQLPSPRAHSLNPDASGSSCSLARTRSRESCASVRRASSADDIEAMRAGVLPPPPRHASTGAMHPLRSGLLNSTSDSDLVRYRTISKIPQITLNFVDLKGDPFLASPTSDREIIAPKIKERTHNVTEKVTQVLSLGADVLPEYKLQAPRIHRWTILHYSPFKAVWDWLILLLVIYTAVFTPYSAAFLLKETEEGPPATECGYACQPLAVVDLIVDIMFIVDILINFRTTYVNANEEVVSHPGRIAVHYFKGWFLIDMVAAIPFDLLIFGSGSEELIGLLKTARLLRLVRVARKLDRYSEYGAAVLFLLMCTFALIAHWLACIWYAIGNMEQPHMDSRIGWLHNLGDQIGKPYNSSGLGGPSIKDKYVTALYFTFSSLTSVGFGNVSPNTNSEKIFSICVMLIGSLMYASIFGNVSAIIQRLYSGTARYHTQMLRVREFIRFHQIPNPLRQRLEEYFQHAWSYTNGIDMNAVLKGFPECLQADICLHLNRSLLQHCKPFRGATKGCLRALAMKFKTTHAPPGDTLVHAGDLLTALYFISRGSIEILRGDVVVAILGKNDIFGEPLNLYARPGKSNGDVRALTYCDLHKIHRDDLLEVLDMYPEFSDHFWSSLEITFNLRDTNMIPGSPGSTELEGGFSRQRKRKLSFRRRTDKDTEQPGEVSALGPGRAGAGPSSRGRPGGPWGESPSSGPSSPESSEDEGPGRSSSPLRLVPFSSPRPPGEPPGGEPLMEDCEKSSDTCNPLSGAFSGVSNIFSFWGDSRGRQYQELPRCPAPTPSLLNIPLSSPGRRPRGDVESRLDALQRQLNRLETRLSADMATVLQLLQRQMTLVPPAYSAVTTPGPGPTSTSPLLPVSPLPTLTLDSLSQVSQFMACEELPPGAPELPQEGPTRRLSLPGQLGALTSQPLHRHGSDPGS

Liver = test: Metabolic stability in mouse liver microsomes assessed as compound remaining after 30 mins; type: ADME; conditions: 0.5 h
Procedure, shortened: (§2)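 One-point microsomal stability test: compound incubated 30 min with human, rat or mouse liver microsomes; percentage of parent remaining measured.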

Plasmodium falciparum [3] = test: Antiplasmodial activity against Plasmodium falciparum NF54 by [3H]hypoxanthine incorporation assay; type: functional, organism-based
Procedure, shortened: (§3)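 Modified [3H]-hypoxanthine incorporation assay on P. falciparum asexual cultures, chloroquine and artesunate as references in every run. IC50 values are means of ≥2 independent experiments; individual values mostly within 2-fold (maximum 3-fold).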

[4] = Plasma concentration in mouse infected with Plasmodium berghei ANKA at 50 mg/kg/day, po after 1 hr by HPLC analysis; type: ADME, organism-based; design: route oral; procedure, shortened: as §1
Liver microsome [5] = test: Metabolic stability in rat liver microsomes assessed as compound remaining after 30 mins; type: ADME; conditions: 0.5 h; procedure, shortened: as §2
Plasmodium falciparum [6] = test: Antiplasmodial activity against Plasmodium falciparum K1 by [3H]hypoxanthine incorporation assay; type: functional, organism-based; procedure, shortened: as §3
[7] = Aqueous solubility of the compound at pH 6.5; type: physicochemical; conditions: buffer
Liver microsome [8] = test: Metabolic stability in human liver microsomes assessed as compound remaining after 30 mins; type: ADME; conditions: 0.5 h; procedure, shortened: as §2
Plasmodium berghei [9] = test: Antimalarial activity against Plasmodium berghei ANKA infected in mouse assessed as reduction in parasitemia at 50 mg/kg/day, po qd administered for 4 days relative to control; type: functional; design: Activity: scale not given: the % may be the effect or the level left
Procedure, shortened: (§4)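 Mice (n = 3) infected with GFP-transfected P. berghei ANKA; compound in HPMC suspension vehicle given orally once daily at 4, 24, 48 and 72 h after infection. Blood collected day 4 (96 h post-infection); parasitemia by flow cytometry (detection limit 0.1%). Activity = difference in mean % parasitemia between control and treated groups, as % of control.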

[10] = Aqueous solubility of the compound at pH 2; type: physicochemical; conditions: buffer
[11] = tested on: CHO cells (Cricetulus griseus); test: Selectivity index, ratio of IC50 for Chinese hamster CHO cells to IC50 for Plasmodium falciparum
[12] = Plasma concentration in mouse infected with Plasmodium berghei ANKA at 50 mg/kg/day, po after 24 hrs by HPLC analysis; type: ADME, organism-based; design: route oral; procedure, shortened: as §1
[13] = tested on: CHO cells (Cricetulus griseus); test: Cytotoxicity against Chinese hamster CHO cells
[14] = Selectivity index, ratio of IC50 for CHO cells to IC50 for Plasmodium falciparum; type: toxicity, cell-based; conditions: hamster, read-out: Ratio IC50
CHO = test: Cytotoxicity against CHO cells; type: cell-based, Cricetulus griseus; conditions: chinese hamster
Rattus norvegicus [15] = test: AUC (0 to infinity) in Sprague-Dawley rat at 3.6 mg/kg, po; type: ADME, organism-based, Plasma; design: time infinity, dose 3.6 mg/kg, route oral; conditions: in vivo
Procedure, shortened: (§5)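 Adult male Sprague-Dawley rats fasted overnight; dose 3.6 mg/kg prepared fresh, dissolved in water/0.01 M HCl/propylene glycol/ethanol/Tween 80 (1:2:1:0.1:0.1), given orally (1 mL) or intravenously (350 µL). Food returned 5 h post-dose. Heparinized blood taken at set time points, plasma held at -80°C, analysed by LC/MS/MS; parameters by non-compartmental analysis.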

Plasmodium berghei [16] = test: Antimalarial activity against Plasmodium berghei ANKA infected in mouse assessed as reduction in parasitemia at 3 mg/kg/day, po qd administered for 4 days relative to control; type: functional; design: Activity: scale not given: the % may be the effect or the level left; procedure, shortened: as §4
[17] = (§6) Apparent half life in Sprague-Dawley rat at 3.6 mg/kg, po; type: ADME, organism-based; design: dose 3.6 mg/kg, route oral; conditions: Sprague-Dawley, in vivo, read-out: t1/2(app) (converted); procedure, shortened: as §5
[18] = Volume of distribution at steady state in Sprague-Dawley rat at 3.6 mg/kg, iv; type: ADME, organism-based; design: dose 3.6 mg/kg, route intravenous; conditions: in vivo, read-out: Vdss; procedure, shortened: as §5
Rattus norvegicus [19] = test: (§7) Oral bioavailability in Sprague-Dawley rat at 3.6 mg/kg; type: ADME, organism-based; conditions: in vivo; procedure, shortened: as §5
Rattus norvegicus [20] = test: AUC (0 to infinity) in Sprague-Dawley rat at 3.6 mg/kg, iv; type: ADME, organism-based, Plasma; design: time infinity, dose 3.6 mg/kg, route intravenous; conditions: in vivo; procedure, shortened: as §5
Plasmodium berghei [21] = test: Antimalarial activity against Plasmodium berghei ANKA infected in mouse assessed as reduction in parasitemia at 10 mg/kg/day, po qd administered for 4 days relative to control; type: functional; design: Activity: scale not given: the % may be the effect or the level left; procedure, shortened: as §4
[22] = (§8) Cmax in Sprague-Dawley rat at 3.6 mg/kg, po; type: ADME, organism-based; design: dose 3.6 mg/kg, route oral; conditions: Sprague-Dawley, in vivo; procedure, shortened: as §5
[23] = Apparent half life in Sprague-Dawley rat at 3.6 mg/kg, iv; type: ADME, organism-based; design: dose 3.6 mg/kg, route intravenous; conditions: in vivo; procedure, shortened: as §5
[24] = (§9) Tmax in Sprague-Dawley rat at 3.6 mg/kg, po; type: ADME, organism-based; design: dose 3.6 mg/kg, route oral; conditions: Sprague-Dawley, in vivo; procedure, shortened: as §5
Rattus norvegicus [25] = test: as §6; type: ADME, organism-based; design: dose 3.6 mg/kg, route oral; conditions: in vivo; procedure, shortened: as §5
[26] = as §7; type: ADME, organism-based; conditions: Sprague-Dawley, in vivo; procedure, shortened: as §5
Rattus norvegicus [27] = test: as §8; type: ADME, organism-based; design: dose 3.6 mg/kg, route oral; conditions: in vivo; procedure, shortened: as §5
Rattus norvegicus [28] = test: as §9; type: ADME, organism-based; design: dose 3.6 mg/kg, route oral; conditions: in vivo; procedure, shortened: as §5

C[S+]([O-])c1cccc(-c2ccc3ncc(-c4ccc(S(C)(=O)=O)cc4)n3n2)c1 (stereo unspecified)
concentration at 4 h [1]: 490 nM | IC50 [2]: 4000 nM | Stability (Liver): Unstable | IC50 (Plasmodium falciparum [3]): 39 nM | concentration at 1 h [4]: 590 nM | Stability (Liver microsome [5]): Unstable | IC50 (Plasmodium falciparum [6]): 36 nM | solubility [7]: 157 µM (≈ 64.6 µg/mL) | Stability (Liver microsome [8]): Unstable | Activity (Plasmodium berghei [9]): 99.8% | MSD (Plasmodium berghei [9]): 14 days | solubility [10]: 188 µM (≈ 77.4 µg/mL)

CS(=O)(=O)c1ccc(-c2cnc3ccc(-c4cccc(S(=O)(=O)CCCN)c4)nn23)cc1
concentration at 4 h [1]: < 10 nM | selectivity ratio [11]: > 1000 | IC50 [2]: > 33000 nM | Stability (Liver): Stable | IC50 (Plasmodium falciparum [3]): 3 nM | Stability (Liver microsome [5]): Stable | concentration at 24 h [12]: < 10 nM | Activity [13]: Non-toxic | selectivity ratio [14]: > 1000 | IC50 (Plasmodium falciparum [6]): 2.6 nM | solubility [7]: > 200 µM | Stability (Liver microsome [8]): Stable | Activity (Plasmodium berghei [9]): <40% | MSD (Plasmodium berghei [9]): 4 days | Activity (CHO): Non-toxic | solubility [10]: > 200 µM

CS(=O)(=O)c1cccc(-c2ccc3ncc(-c4ccc(C(=O)N5CCC(O)C5)cc4)n3n2)c1 (stereo unspecified)
concentration at 4 h [1]: < 10 nM | IC50 [2]: > 33000 nM | Stability (Liver): Stable | IC50 (Plasmodium falciparum [3]): 18 nM | Stability (Liver microsome [5]): Stable | concentration at 24 h [12]: < 10 nM | IC50 (Plasmodium falciparum [6]): 21 nM | solubility [7]: 177 µM (≈ 81.9 µg/mL) | Stability (Liver microsome [8]): Stable | Activity (Plasmodium berghei [9]): <40% | MSD (Plasmodium berghei [9]): 4 days | solubility [10]: 191 µM (≈ 88.3 µg/mL)

C[S+]([O-])c1ccc(-c2cnc3ccc(-c4cccc([S+](C)[O-])c4)nn23)cc1 (stereo unspecified)
concentration at 4 h [1]: 760 nM | IC50 [2]: 12000 nM | Stability (Liver): Unstable | IC50 (Plasmodium falciparum [3]): 35 nM | concentration at 1 h [4]: 2440 nM | Stability (Liver microsome [5]): Unstable | IC50 (Plasmodium falciparum [6]): 30 nM | solubility [7]: 192 µM (≈ 75.9 µg/mL) | Stability (Liver microsome [8]): Unstable | Activity (Plasmodium berghei [9]): 99.8% | MSD (Plasmodium berghei [9]): 25 days | solubility [10]: 205 µM (≈ 81.1 µg/mL)

C[S+]([O-])c1ccc(-c2cnc3ccc(-c4cccc(S(=O)(=O)C5CC5)c4)nn23)cc1 (stereo unspecified)
concentration at 4 h [1]: 20 nM | AUC (Rattus norvegicus [15]): 0.36 µM·h | selectivity ratio [11]: > 1000 | Activity (Plasmodium berghei [16]): 98% | MSD (Plasmodium berghei [16]): 7 days | IC50 (Plasmodium falciparum [3]): 1.1 nM | half-life [17]: 4.8 h | concentration at 1 h [4]: 80 nM | Vd [18]: 0.73 L/kg | Activity [13]: Non-toxic | selectivity ratio [14]: > 1000 | solubility [7]: < 5 µM | bioavailability (Rattus norvegicus [19]): 11% | AUC (Rattus norvegicus [20]): 3.3 µM·h | Activity (Plasmodium berghei [21]): 99.6% | MSD (Plasmodium berghei [21]): 8 days | Cmax [22]: 40 nM | Activity (Plasmodium berghei [9]): 99.8% | MSD (Plasmodium berghei [9]): >30 days | Activity (CHO): Non-toxic | half-life [23]: 0.55 h | Tmax [24]: 8 h | solubility [10]: 61 µM (≈ 26.7 µg/mL)

CS(=O)(=O)c1ccc(-c2cnc3ccc(-c4cccc(S(=O)(=O)C5CC5)c4)nn23)cc1
AUC (Rattus norvegicus [15]): 27 µM·h | IC50 (Plasmodium falciparum [3]): 0.88 nM | t1/2(app) (Rattus norvegicus [25]): 4.8 h | Vd [18]: 2.3 L/kg | IC50 (Plasmodium falciparum [6]): 0.53 nM | solubility [7]: < 5 µM | bioavailability [26]: 24% | AUC (Rattus norvegicus [20]): 121 µM·h | Cmax (Rattus norvegicus [27]): 1500 nM | Tmax (Rattus norvegicus [28]): 12 h | solubility [10]: 19 µM (≈ 8.62 µg/mL)
